Reference: ChEMBL document CHEMBL1132203, “Synthesis and biological properties of novel pyridinioalkanoyl thiolesters (PATE) as anti-HIV-1 agents that target the viral nucleocapsid protein zinc fingers” (J Med Chem, 1999)

Legend:
[1] = test system: Human immunodeficiency virus 1; test: Effective antiviral concentration against HIV-1 infected CEM-SS cells; assay type: functional, organism-based; details: Human immunodeficiency virus 1, CEM-SS
How it was run: (§1)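 CEM-SS cells infected with HIV-1 RF at MOI 0.01, scored by XTT dye-reduction cytoprotection. EC50 is the concentration giving 50% protection of infected cells. IC50 is the concentration causing 50% cytotoxicity (growth inhibition). High test concentration 316 μM.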

[2] = test system: Human immunodeficiency virus 1; test: Antiviral activity against HIV-1 infected CEM-SS cells was determined in XTT cytoprotection assay; assay type: functional, organism-based; details: Human immunodeficiency virus 1, CEM-SS; how it was run: as §1
[3] = test system: Human immunodeficiency virus 1; test: Nucleocapsid p7 protein (NCp7) zinc finger domain reactivity was measured by Trp37 fluorescence assay expressed as the average decrease in relative fluorescence units over 30 min; assay type: functional
How it was run: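 Recombinant HIV-1 NCp7 (pET3A construct expressed in E. coli BL21); intrinsic fluorescence of Trp37 in the C-terminal zinc finger monitored over 30 min after compound addition. Value is the mean fall in relative fluorescence units per minute across 30 min, taken as a readout of Zn ejection. Dithiane or DIBA-1 served as reference. Where glutathione pretreatment was used, 2 mM compound was held 2 h at 37 °C with 2–8 M excess reduced glutathione, then diluted 40-fold to 50 μM final compound.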

Structure (SMILES)	EC50 [1] [µM]	IC50 [2] [µM]	Activity [3] [RFU min-1]
COc1cnc(NS(=O)(=O)c2ccc(-n3sc4ccccc4c3=O)cc2)nc1	17.8	57.6	
Cc1cc(NS(=O)(=O)c2ccc(NC(=O)c3ccccc3SSc3ccccc3C(=O)Nc3ccc(S(=O)(=O)Nc4cc(C)on4)cc3)cc2)no1	1.9	27.6	
Cc1nnc(NS(=O)(=O)c2ccc(-n3sc4ccccc4c3=O)cc2)s1	7.8	17.3	
Cc1cc(C)nc(NS(=O)(=O)c2ccc(NC(=O)c3ccccc3SSc3ccccc3C(=O)Nc3ccc(S(=O)(=O)Nc4nc(C)cc(C)n4)cc3)cc2)n1	1.6	32.2	
O=C(CCCCBr)Sc1ccccc1C(=O)Nc1ccc(S(=O)(=O)c2ccc(NS(=O)(=O)Cc3ccccc3[N+](=O)[O-])cc2)cc1		> 316	1.9
Cc1noc(NS(=O)(=O)c2ccc(-n3sc4ccccc4c3=O)cc2)c1C	12.8	39	
CC(=O)NS(=O)(=O)c1ccc(-n2sc3ccccc3c2=O)cc1	12.6	34	
O=C(Nc1ccc(S(=O)(=O)Nc2nccs2)cc1)c1ccccc1SSc1ccccc1C(=O)Nc1ccc(S(=O)(=O)Nc2nccs2)cc1	1	18	
CC(=O)NS(=O)(=O)c1ccc(NC(=O)c2ccccc2NC(=O)CCCC[n+]2ccccc2)cc1.[Br-]		> 316	2.6
O=C(NS(=O)(=O)c1ccc(-n2sc3ccccc3c2=O)cc1)c1ccccc1	9.3	49.5	
O=c1c2ccccc2sn1-c1ccc(S(=O)(=O)Nc2ccc(Cl)nn2)cc1	7.1	19.2	
COc1cc(NS(=O)(=O)c2ccc(-n3sc4ccccc4c3=O)cc2)nc(OC)n1	7.6	56.6	
NS(=O)(=O)c1ccc(CNC(=O)c2ccccc2SSc2ccccc2C(=O)NCc2ccc(S(N)(=O)=O)cc2)cc1	0.33	19.4	3.3
O=c1c2ccccc2sn1-c1ccc(S(=O)(=O)c2ccc(NS(=O)(=O)Cc3ccccc3[N+](=O)[O-])cc2)cc1	3.2	59.5	2
NS(=O)(=O)c1ccc(CNC(=O)c2ccccc2SC(=O)CCCC[n+]2ccccc2)cc1.[Br-]	1.1	55	1.4
COc1cc(NS(=O)(=O)c2ccc(NC(=O)c3ccccc3SSc3ccccc3C(=O)Nc3ccc(S(=O)(=O)Nc4cc(OC)nc(OC)n4)cc3)cc2)nc(OC)n1	2.1	52.5	
O=c1c2ccccc2sn1-c1ccc(S(=O)(=O)Nc2cnc3ccccc3n2)cc1	9.2	54.7	
CC(=O)NS(=O)(=O)c1ccc(NC(=O)c2ccccc2NC(=O)CCl)cc1		202	0.3
CC(=O)NS(=O)(=O)c1ccc(NC(=O)c2ccccc2NC(=O)CCCl)cc1		> 316	2
O=C(Nc1ccc(S(=O)(=O)c2ccc(NC(=O)c3ccccc3SSc3ccccc3C(=O)Nc3ccc(S(=O)(=O)c4ccc(NC(=O)c5cccs5)cc4)cc3)cc2)cc1)c1cccs1	12.2	190	
O=C(Nc1ccc(S(=O)(=O)c2ccc(NS(=O)(=O)Cc3ccccc3[N+](=O)[O-])cc2)cc1)c1ccccc1SSc1ccccc1C(=O)Nc1ccc(S(=O)(=O)c2ccc(NS(=O)(=O)Cc3ccccc3[N+](=O)[O-])cc2)cc1	12.3	> 316	1.5
Cc1cc(NS(=O)(=O)c2ccc(-n3sc4ccccc4c3=O)cc2)nc(C)n1	6.5	39.7	
NS(=O)(=O)c1ccc(NS(=O)(=O)c2ccc(-n3sc4ccccc4c3=O)cc2)cc1	6.2	18.1	
O=C(NS(=O)(=O)c1ccc(NC(=O)c2ccccc2SSc2ccccc2C(=O)Nc2ccc(S(=O)(=O)NC(=O)c3ccccc3)cc2)cc1)c1ccccc1	3.8	54.1	
Cc1ccnc(NS(=O)(=O)c2ccc(-n3sc4ccccc4c3=O)cc2)n1	8.8	57.4	

Structure (SMILES)	EC50 [1] [µM]	IC50 [2] [µM]	Activity [3] [RFU min-1]
Cc1noc(NS(=O)(=O)c2ccc(NC(=O)c3ccccc3SSc3ccccc3C(=O)Nc3ccc(S(=O)(=O)Nc4onc(C)c4C)cc3)cc2)c1C	2.5	44.2	
O=C(Nc1ccc(S(=O)(=O)Nc2ccccn2)cc1)c1ccccc1SSc1ccccc1C(=O)Nc1ccc(S(=O)(=O)Nc2ccccn2)cc1	1.1	17.8	
O=C(Nc1ccc(S(=O)(=O)Nc2ccnn2-c2ccccc2)cc1)c1ccccc1SSc1ccccc1C(=O)Nc1ccc(S(=O)(=O)Nc2ccnn2-c2ccccc2)cc1	0.33	19.5	
O=C(Nc1ccc(S(=O)(=O)Nc2ccc(Cl)nn2)cc1)c1ccccc1SSc1ccccc1C(=O)Nc1ccc(S(=O)(=O)Nc2ccc(Cl)nn2)cc1	2.9	18.3	
Cc1cc(NS(=O)(=O)c2ccc(NC(=O)c3ccccc3SSc3ccccc3C(=O)Nc3ccc(S(=O)(=O)Nc4cc(C)nc(C)n4)cc3)cc2)nc(C)n1	1.9	18.2	
O=C(Nc1ccc(S(=O)(=O)Nc2cnc3ccccc3n2)cc1)c1ccccc1SSc1ccccc1C(=O)Nc1ccc(S(=O)(=O)Nc2cnc3ccccc3n2)cc1	0.72	22.2	
COc1ccc(NS(=O)(=O)c2ccc(NC(=O)c3ccccc3SSc3ccccc3C(=O)Nc3ccc(S(=O)(=O)Nc4ccc(OC)nn4)cc3)cc2)nn1	4.2	53.8	
O=c1c2ccccc2sn1-c1ccc(S(=O)(=O)Nc2ncccn2)cc1	6.5	50.8	
NS(=O)(=O)c1ccc(NS(=O)(=O)c2ccc(NC(=O)c3ccccc3SSc3ccccc3C(=O)Nc3ccc(S(=O)(=O)Nc4ccc(S(N)(=O)=O)cc4)cc3)cc2)cc1	2.3	43	
Cc1cc(C)nc(NS(=O)(=O)c2ccc(-n3sc4ccccc4c3=O)cc2)n1	6.9	17.1	
O=C(Nc1ccc(S(=O)(=O)Nc2ncccn2)cc1)c1ccccc1SSc1ccccc1C(=O)Nc1ccc(S(=O)(=O)Nc2ncccn2)cc1	2	46.4	
COc1cc(NS(=O)(=O)c2ccc(NC(=O)c3ccccc3SSc3ccccc3C(=O)Nc3ccc(S(=O)(=O)Nc4cc(OC)ncn4)cc3)cc2)ncn1	1.6	46.5	
Cc1ccnc(NS(=O)(=O)c2ccc(NC(=O)c3ccccc3SSc3ccccc3C(=O)Nc3ccc(S(=O)(=O)Nc4nccc(C)n4)cc3)cc2)n1	4.2	56.7	
O=c1c2ccccc2sn1-c1ccc(S(=O)(=O)c2ccc([N+](=O)[O-])cc2)cc1		> 316	4.1
CC(=O)NS(=O)(=O)c1ccc(NC(=O)c2ccccc2SSc2ccccc2C(=O)Nc2ccc(S(=O)(=O)NC(C)=O)cc2)cc1	1.5	> 200	
Cc1nc(NS(=O)(=O)c2ccc(NC(=O)c3ccccc3SSc3ccccc3C(=O)Nc3ccc(S(=O)(=O)Nc4nc(C)c(C)o4)cc3)cc2)oc1C	2.4	46.4	
O=C(Nc1ccc(S(=O)(=O)c2ccc(NC(=O)c3ccccc3SSc3ccccc3C(=O)Nc3ccc(S(=O)(=O)c4ccc(NC(=O)c5cc([N+](=O)[O-])cc([N+](=O)[O-])c5)cc4)cc3)cc2)cc1)c1cc([N+](=O)[O-])cc([N+](=O)[O-])c1	240	> 316	1.6
NS(=O)(=O)c1ccc(NC(=O)c2ccccc2SSc2ccccc2C(=O)Nc2ccc(S(N)(=O)=O)cc2)cc1	0.85	217	
NS(=O)(=O)c1ccc(-n2sc3ccccc3c2=O)cc1		16.2	
Cc1nnc(NS(=O)(=O)c2ccc(NC(=O)c3ccccc3SSc3ccccc3C(=O)Nc3ccc(S(=O)(=O)Nc4nnc(C)s4)cc3)cc2)s1	3.4	18.6	
COc1cnc(NS(=O)(=O)c2ccc(NC(=O)c3ccccc3SSc3ccccc3C(=O)Nc3ccc(S(=O)(=O)Nc4ncc(OC)cn4)cc3)cc2)nc1	2.1	55.5	
N=C(N)NS(=O)(=O)c1ccc(NC(=O)c2ccccc2SSc2ccccc2C(=O)Nc2ccc(S(=O)(=O)N=C(N)N)cc2)cc1	111	> 316	
Cc1cc(NS(=O)(=O)c2ccc(-n3sc4ccccc4c3=O)cc2)no1	8.7	54.6	
COc1ccc(NS(=O)(=O)c2ccc(-n3sc4ccccc4c3=O)cc2)nn1	22.6	55.3	
